Paper PMC10764114 (ACS Omega, 2023)

Key:
[1] = tested on: U87-malignant glioma (ATCC-HTB-14); assay: MTT assay, cytotoxicity against U87-malignant glioma cells; format: cell-based, human; conditions: Homo sapiens, Glioma cell
In short: (§1)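 Cells grown in DMEM (4.5 g/L glucose, 10% FBS, 1% penicillin/streptomycin) at 37 °C, 5% CO₂. Seeded at 1 × 10³ cells/well and left 24 h to adhere. Test compound added at 10, 40, 80, 100 or 150 μM for 48 h (text also states MTT added 24 h post-dosing). MTT in PBS added for 3 h, formazan dissolved in DMSO for 30 min, OD read at 550 nm, % viability calculated from absorbance.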

[2] = tested on: human embryonic kidney HEK293 cell line; assay: MTT assay, cytotoxicity against normal HEK293 cells; format: cell-based; conditions: compared with malignant glioma U87 cells, 10-150 μM
In short: as §1

[3] = as above; format: cell-based, human; conditions: human, HEK293 cells
In short: as §1

Q: Which viability at 10 µM ([1]; read-out: % cell viability U87) does the source give for `COc1ccc(C=NNC(=O)COc2ccc(C=NNC(=O)C(C)c3ccc(CC(C)C)cc3)cc2)c(OC)c1` (stereo not drawn) [5f, N′-(4-(2-(2-(2,4-Dimethoxybenzylidene)hydrazinyl)-2-oxoethoxy)benzylidene)-2-(4-isobutylphenyl)propanehydrazide] here?
A: Its viability at 10 µM is 54.1%.

Q: And the viability at 40 µM ([1]; read-out: % cell viability U87)?
A: The viability at 40 µM was 44.2%.

Q: And the viability at 80 µM ([1]; read-out: % cell viability U87)?
A: Its viability at 80 µM is 38.7%.

Q: What about the viability at 100 µM ([1]; read-out: % cell viability U87) of the same compound?
A: The viability at 100 µM was 29%.

Q: And the viability at 150 µM ([1]; read-out: % cell viability U87)?
A: Its viability at 150 µM is 21.6%.

Q: And the IC50 ([1]; read-out: IC50 (μM ± SEM U87))?
A: The IC50 was 24.2 ± 0.46 µM.

Q: And the “cytotoxicity in noncancerous cells (HEK293)” value [2]?
A: The value was “lower cytotoxicity”.

Q: What about the viability at 48 h, 10 μM [3] of the same compound?
A: The viability at 48 h, 10 μM was 103%.

Q: And the viability at 48 h, 40 μM [3]?
A: Its viability at 48 h, 40 μM is 79.2%.

Q: And the viability at 48 h, 80 μM [3]?
A: The viability at 48 h, 80 μM was 71.9%.

Q: And the viability at 48 h, 100 μM [3]?
A: Its viability at 48 h, 100 μM is 69.9%.

Q: What about the viability at 48 h, 150 μM [3] of the same compound?
A: The viability at 48 h, 150 μM was 63.5%.
